Compound activity: PubChem, The Scripps Research Institute Molecular Screening Center
A selection: hits, their analogues and other compounds. The true share with any hit is near 1.9%.
MBD2 DNA inh = inhibitors of MBD2 binding to methylated DNA, primary screen, biochemical, TR-FRET, DNA-binding domain, human | inhibition, % at 4.4 µM | MBD2 binding to methylated oligonucleotide | 370,000 tested, 0.31% active | Methyl-CpG-binding domain protein 2 (Homo sapiens), Q9UBB5; in the data active = inhibition above about 13%
UHRF1 MBD2 ctr = UHRF1 methylated DNA binding inhibitors, primary screen, counter-screen for MBD2 inhibitor project, biochemical, TR-FRET, human UHRF1, single concentration; UHRF1 binding to methylated oligo; 370,000 tested, 0.75% active; AID 687016, 2013; inhibition, % at 4.4 µM; E3 ubiquitin-protein ligase UHRF1 (Homo sapiens), Q96T88; in the data active = inhibition above about 21%;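 note: UHRF1 SRA domain binding a hemimethylated CpG hairpin DNA probe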
LEDGF integ inh = blockers of LEDGF/p75-dependent integrase strand transfer – biochemical, TR-FRET, high throughput, primary screen; inhibition, % at 3.7 µM; TR-FRET IN-LEDGF/p75 DNA integration, Eu/Cy5; 370,000 tested, 0.64% active; HIV-1 integrase (with human LEDGF/p75);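 active = inhibition above the screen-wide mean plus 3 SD, cut at about 13% in these data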;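 note: signal is the Cy5 over europium emission ratio at 671 and 618 nm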
TDP2 absorb = human TDP2 enzyme inhibitors, primary screen, biochemical, epi absorbance, recombinant enzyme; Tyrosyl-DNA phosphodiesterase 2 (Homo sapiens), O95551; 370,000 tested, 0.34% active; inhibition, % at 12.8 µM; T5PNP hydrolysis, p-nitrophenol absorbance 415 nm;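 active = inhibition above the mean of all tested compounds plus 3 SD, set per campaign, cut at about 25% in these data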
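Material: recombinant human TDP2; quantity: TDP2 enzyme at 120 nM final; medium: Tris-HCl pH 7.5 with MgCl2; compound: single concentration, 12.8 µM nominal, with 1% DMSO; incubation: 2 h enzyme incubation at 37 °C; signal: epi absorbance; measure: percent inhibition; benchmarks: high control without enzyme, low control DMSO plus TDP2; repeats: singlicate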
Rin1 Abl inh = inhibitors of Rin1-Abl protein binding, primary screen, biochemical, TR-FRET; Tyrosine-protein kinase ABL1 (Homo sapiens) + Ras and Rab interactor 1 (Homo sapiens), …; inhibition, % at 7.35 µM; 360,000 tested, 0.4% active; in the data active = inhibition above about 5%, passing the limit was not always enough
Rin1 Abl conf = Rin1-Abl binding inhibitor retest, confirmation, biochemical, TR-FRET; inhibition, % at 7.35 µM; shares compounds with Rin1 Abl inh; purified proteins; AID 602124, 2011; 1,300 tested, 49% active
GFP quencher = GFP fluorescence inhibitors and quenchers, artefact control for Rin1-Abl interaction inhibitor project, biochemical. inhibition, % at 6.75 µM. inhibitors/quenchers counterscreen. shares compounds with Rin1 Abl inh. 1,300 tested, 8.5% active;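 note: ABL1-eGFP fusion protein alone without its partner RIN1-SBP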
GFP quench dose = GFP fluorescence inhibitors and quenchers, dose response, artefact control for Rin1-Abl interaction inhibitor project, biochemical | shares compounds with Rin1 Abl inh | GFP fluorescence interference/quenching counterscreen | IC50, µM | 230 tested, under 10 active | AID 602182, 2012; call rule not given here;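 note: ABL1-eGFP fusion protein alone without its RIN1 binding partner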
Each line names hits and unclear results; the compound was inactive in the other large screens (follow-up assays come after a bar, where shown). Cut-off read from the data, not from the text of the source, unless noted: active = inhibition above about 6.5%; inactive = the rest.

O=C(NCc1ccco1)C1CCCN(S(=O)(=O)c2ccccc2[N+](=O)[O-])C1 (configuration not stated)	none (no result: Rin1 Abl inh)
CCOc1ccc2nc(NC(=O)C3CCN(C(=O)c4ccco4)CC3)sc2c1	Rin1 Abl inh 8.0 | Rin1 Abl conf inactive | GFP quencher inactive
O=c1cc(CN2CCC(Cc3ccccc3)CC2)nc2sccn12	none
CC(C)N(Cc1ccccc1)C(=O)/C=C/c1ccccc1[N+](=O)[O-]	UHRF1 MBD2 ctr 28
CN(C)S(=O)(=O)N1CCN(CC(=O)Nc2ccc(Br)cc2)CC1	UHRF1 MBD2 ctr 21.9
COC(=O)[C@]12C[C@H](CC(=O)NCC34CC5CC(CC(C5)C3)C4)C(=O)N(Cc3cccc4ccccc34)C1=C[C@H](C(C)(C)C)O[C@@H]2C	none (no result: Rin1 Abl inh)
CCN1CCN(C(=O)C(NS(=O)(=O)c2ccc3nc(C)sc3c2)C(C)C)CC1 (configuration not stated)	Rin1 Abl inh 8.1 | Rin1 Abl conf inactive | GFP quencher inactive
CC(C)OC(=O)c1cccnc1N1CCN(c2ccc(F)cc2)CC1	UHRF1 MBD2 ctr 22.8
Cc1ccc(NC(=O)N/C=C/c2ccco2)cc1	LEDGF integ inh 14
COc1ccc(CCNCC(O)COc2cccc(C)c2)cc1OC (configuration not stated)	none (no result: Rin1 Abl inh)
FC(F)(F)c1ccc(CSc2nccn2-c2ccccc2)cc1	UHRF1 MBD2 ctr 80
Cn1cc(CC(=O)Nc2ccc(Nc3cccnc3)cc2)c2ccccc21	none (no result: Rin1 Abl inh)
Cc1ccc(NS(=O)(=O)c2cc(OCC(N)=O)c(C)cc2Cl)cc1C	Rin1 Abl inh 12 | Rin1 Abl conf inactive | GFP quencher inactive
CN(Cc1ccccc1)C(=O)c1ccc(NC(=O)Cc2ccc(NC(=O)C3CCN(C(=O)C4CCCC4)CC3)cc2)cc1	Rin1 Abl inh 14 | Rin1 Abl conf 19 | GFP quencher inactive | GFP quench dose inactive
C[C@@H]1O[C@@H](OC[C@@H]2O[C@H](Oc3c(-c4ccc(O)cc4)oc4cc(O)cc(O)c4c3=O)[C@@H](O)[C@H](O)[C@H]2O)[C@H](O)[C@H](O)[C@H]1O	none
COC(=O)[C@]12C[C@H](CC(=O)NCc3cccc(C(F)(F)F)c3)C(=O)N(Cc3ccccc3)C1=C[C@H](COCc1ccccc1)O[C@@H]2C	none (no result: Rin1 Abl inh)
O=C(Cc1ccc(NC2=NC3CS(=O)(=O)CC3S2)cc1)NCc1ccccc1Cl (configuration not stated)	Rin1 Abl inh 16 | Rin1 Abl conf 16 | GFP quencher inactive
CC(=O)NC(Cc1ccc2c(c1)OCO2)C(=O)N1CCCN(C(C)=O)CC1 (configuration not stated)	none (no result: Rin1 Abl inh)
Cc1cc(C)cc(NC(=O)OC2CC3CC2[C@H]2CCCCN2[C@H]3C)c1 (some centres not stated)	none (no result: Rin1 Abl inh)
O=C1CNC(=O)N1CC(O)Cn1c2ccccc2c2ccccc21 (configuration not stated)	Rin1 Abl inh 24 | Rin1 Abl conf 28 | GFP quencher inactive | GFP quench dose inactive
CC(C)(C)C(=O)OC12CCCN(C1)/C(=C/c1ccncc1)C2 (configuration not stated)	none (no result: Rin1 Abl inh)
COC(=O)C[C@H]1CC[C@@H]2[C@H](COc3ccc(NC(=O)c4cnccn4)cc3C(=O)N2C)O1	none (no result: Rin1 Abl inh)
Cc1c(NC(=O)c2ccc(N(C)S(=O)(=O)c3ccccc3)cc2)c(=O)n(-c2ccccc2)n1C	Rin1 Abl inh 9.8 | Rin1 Abl conf inactive | GFP quencher inactive
